EBNA-1 inhibitor – EBNA-1 DNA-binding inhibitors, primary screen, biochemical, fluorescence polarization; inhibition, % at 14.8 µM; 300,000 compounds, 0.34% hits; AID 1950, 2009; in the data active means inhibition above about 28%
PfM18AAP inh – PfM18AAP inhibitors, malaria aminopeptidase, primary screen, biochemical, QFRET, recombinant enzyme; M18 aspartyl aminopeptidase (Plasmodium falciparum 3D7); H-Glu-NHMec fluorogenic cleavage; inhibition, % at 7.35 µM; 290,000 compounds, 1.2% hits;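 active means inhibition above the campaign mean inhibition over all tested compounds plus 3 SD, cut at about 28% in these data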;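 further: 0% = plate median of test compound wells and 100% = 2 mM ZnCl2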
ALR H2O2 inh – inhibitors of human ALR sulfhydryl oxidase, primary screen, biochemical, H2O2 detection, HRP-luminol luminescence, single point. inhibition, % (concentration not given with the values). 290,000 compounds, 3.8% hits. FAD-linked sulfhydryl oxidase ALR (Homo sapiens), P55789. purified ALR, DTT oxidation;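 active means mean replicate inhibition above about 79%, with every replicate also reaching it, limit read from the data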
Target sequence (P55789 whole entry, looked up): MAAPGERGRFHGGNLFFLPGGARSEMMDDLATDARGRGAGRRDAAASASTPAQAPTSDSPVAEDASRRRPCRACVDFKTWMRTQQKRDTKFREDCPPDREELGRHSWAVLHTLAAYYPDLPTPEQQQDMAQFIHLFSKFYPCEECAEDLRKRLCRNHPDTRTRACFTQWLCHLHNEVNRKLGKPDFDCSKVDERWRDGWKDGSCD
core dimer inh – inhibitors of HCV core protein dimerization, primary screen, biochemical, TR-FRET, high-throughput. TR-FRET GST/Flag-core106 dimerization, 1536-well. inhibition, % at 5 µM. 300,000 compounds, 0.33% hits;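 active means inhibition above the mean of all tested compounds plus 3 SD, set per screening campaign, cut at about 45% in these data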
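Assay system: tagged HCV core106 pair (GST and Flag); medium: KF-containing HEPES buffer, pH 7.45, DTT, CHAPS, BSA; also added: Eu donor and XL665 acceptor anti-tag antibodies; dosing: 5 µM single dose; timing: compound-protein-antibody incubation 4 h at 22.5 °C; signal: TR-FRET 671 and 617 nm emission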
ZTA DNA inh – blocks Epstein-Barr virus ZTA, an EBNA-1 counter-screen | P03206 | 320,000 compounds, 0.15% hits | inhibition, % at 11 µM | ZTA-DNA binding, fluorescence polarization; in the data active means inhibition above about 33%
Target sequence (P03206 whole entry, looked up): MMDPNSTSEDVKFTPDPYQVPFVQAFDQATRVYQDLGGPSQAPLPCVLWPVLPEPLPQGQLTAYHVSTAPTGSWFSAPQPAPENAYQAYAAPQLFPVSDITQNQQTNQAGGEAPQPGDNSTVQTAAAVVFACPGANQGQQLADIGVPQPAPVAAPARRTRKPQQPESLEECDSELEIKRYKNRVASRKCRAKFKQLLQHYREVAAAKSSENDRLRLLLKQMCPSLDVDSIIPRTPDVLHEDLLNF
HCV NS3 hel inh – inhibitors of HCV NS3 helicase, primary screen, biochemical, Cy5 molecular beacon fluorescence; Hepatitis C virus NS3 helicase; NS3 helicase DNA unwinding; inhibition, % at 10.9 µM; 290,000 compounds, 0.56% hits;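 active means inhibition above the mean of all tested compounds plus 3 SD, set per campaign, cut at about 35% in these data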;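 further: 0% = DMSO wells and 100% = thioflavine S control wells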
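Compound dosing – single dose, 10.9 µM nominal final, DMSO 0.8% final · System – NS3 helicase fragment of HCV · Buffer or medium – MOPS pH 6.5, MgCl2, DTT, Tween20, BSA · Signal – Cy5 beacon fluorescence read at start and 1 h · Also added – annealed dual-labelled DNA beacon duplex, ATP-started · Schedule – 1 h at 25 °C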
EBNA-1 inh conf – EBNA-1 DNA-binding inhibitors, retest, confirmation, biochemical, fluorescence polarization, triplicate; shares compounds with EBNA-1 inhibitor; Recombinant EBNA-1 DBD, Cy5-DNA fluorescence polarization; inhibition, % at 14.8 µM; 830 compounds, 35% hits;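 active means mean inhibition across replicates above a set limit taken from the earlier primary screen, cut at about 28% in these data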;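 further: plate controls were EBNA-1 protein with DMSO for no effect and wells lacking EBNA-1 for full effect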
ZTA DNA inh trip – EBV Zta DNA binding inhibitors, counter-screen for EBNA-1 inhibitor project, biochemical, fluorescence polarization, triplicate | Zta-ZRE DNA binding, Cy5 fluorescence polarization | inhibition, % at 11.1 µM | shares compounds with EBNA-1 inhibitor | AID 2328, 2010 | 830 tested, under 10 active;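 active means mean inhibition over triplicates above a set limit taken from the primary EBNA-1 screen, cut at about 37% in these data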;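 further: purified full length Zta protein with Cy5 labeled ZRE DNA probe; 0% = Zta with DMSO and 100% = wells lacking Zta protein; inhibitors lower polarization by freeing the labeled DNA probe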
The depositor's hits bear a star; . = not tested or not shown; + = active, no number. A selection: hits, their analogues and other compounds. The true share with any hit is near 5.2%.

SMILES	EBNA-1 inhibitor	PfM18AAP inh	ALR H2O2 inh	core dimer inh	ZTA DNA inh	HCV NS3 hel inh	EBNA-1 inh conf	ZTA DNA inh trip
O=C(NCCc1ccc(F)cc1)c1ccc2c(=O)n3c(nc2c1)CCC3	45*	.	-1	-2	-12	.	-4	-5
Cc1cc(O)c(/C=N/Nc2ccc(F)cc2)c(=O)o1	-2	3	-53	-20	-10	15	.	.
COc1ccc(C)cc1N(C(=O)c1ccco1)C(C(=O)NC1CCCC1)c1cc(OC)c(OC)c(OC)c1 (centres undefined)	3	-4	-14	-7	-21	-8	.	.
Cc1ccc(S(=O)(=O)N2CCN(CC(=O)N/N=C/c3ccco3)CC2)cc1	2	4	-8	-11	-6	-2	.	.
Cc1ccc2[nH]c(=O)c(CN(Cc3cccs3)C(=S)NCC3CCCO3)cc2c1 (centres undefined)	44*	-2	14	1	9	-3	17	-5
CC(=O)Nc1ccc(NC(=O)Cc2sc(-c3cccnc3)nc2-c2ccc(C)cc2)cc1	54*	-1	-7	8	4	1	52*	7
CCOc1ccc(-c2cc(NC(=O)c3c(F)cccc3F)c(C(=O)O)s2)cc1	.	8	58	.	.	32	.	.
O=C(Nc1ccc(F)cc1)N(Cc1ccco1)Cc1cc2cc3c(cc2[nH]c1=O)OCO3	28*	6	.	12	0	-4	12	5
NC(=O)c1ccccc1NC(=O)C1CCCO1 (centres undefined)	5	-2	2	-4	-8	10	.	.
CC(C)c1ccc(-c2c(C#N)c(N)nc(SCC(=O)N3CCCCCC3)c2C#N)cc1	5	-23	-17	11	-5	6	.	.
CCOc1ccc(NC(=O)c2cccc(NC(=O)c3ccccc3)c2)cc1	46*	-8	6	-7	0	-14	37*	-3
COc1cc(/C=N/NC(=O)c2nnn(-c3nonc3N)c2C(C)C)ccc1OCc1ccccc1	-3	0	-3	15	2	-19	.	.
O=C(CSc1nc2ccc(NC(=O)CSc3nnnn3-c3ccccc3)cc2s1)Nc1ccccc1	49*	7	-2	26	-3	5	61*	0
COc1ccc(S(=O)(=O)N2CCCCC2)cc1NC(=O)c1cccs1	35*	0	-6	0	-8	-1	32*	-1
CCCCCNC(=O)c1c[nH]c2ccc(S(=O)(=O)N3CCC4(CC3)OCCO4)cc2c1=O	29*	-4	-4	1	5	1	4	2
O=C(N/C(=C/c1ccc(Br)cc1)c1nc2ccccc2[nH]1)c1ccco1	31*	2	-9	-4	18	-12	82*	18
COc1ccccc1-n1nnnc1SCC(=O)NC1CCCCC1	-9	1	-14	2	-3	-6	.	.
Cc1cc(CN2CCCC(C(=O)Nc3ccc(-c4nc5ccccc5[nH]4)cc3)C2)n[nH]1 (centres undefined)	13	-1	0	3	1	0	.	.
COC(=O)CSc1nnc(C)c(=O)[nH]1	9	6	-6	2	16	-1	.	.
Cc1c(C(=O)OCC(=O)NCC2CCCO2)cccc1[N+](=O)[O-] (centres undefined)	11	9	-21	-1	-6	-3	.	.
O=C1S/C(=C\c2ccccc2)C(=O)N1CC(O)Cn1c2ccccc2c2ccccc21 (centres undefined)	30*	7	.	0	1	-12	9	11
CCOc1ccc(C2=CC(=O)C[C@H](c3ccc(OC)cc3)C2)cc1	.	.	0	.	-1	.	.	.
COc1ccc(NS(=O)(=O)c2ccc(O)c(NC(=O)c3ccc(S(=O)(=O)N4CCCCCC4)cc3)c2)cc1	28*	0	-4	31	15	4	3	4
Cc1ccc(C)c(NC(=O)Cn2nc(-c3ccccc3)nc2-c2ccccc2)c1	50*	-3	-4	1	11	-9	24	-1
COc1ccccc1N1CCN(/N=C(\C)c2ccccc2O)CC1	-21	12	1	-4	-9	13	.	.
SMILES	EBNA-1 inhibitor	PfM18AAP inh	ALR H2O2 inh	core dimer inh	ZTA DNA inh	HCV NS3 hel inh	EBNA-1 inh conf	ZTA DNA inh trip
CCCCCn1c(=O)[nH]c2cc(C(=O)NCc3ccc4c(c3)OCO4)ccc2c1=O	31*	-1	-6	19	-5	-5	18	15
COc1ccc(C2C(C#N)=C(N)Oc3c2c(-c2ccccc2)nn3-c2ccccc2)c(OC)c1OC (centres undefined)	6	0	.	-4	-9	10	.	.
Cc1ccnc(NC(=O)CCC(=O)N(CC(=O)NCc2ccc(F)cc2)Cc2ccccc2)c1	10	2	-3	4	-6	-5	.	.
COC(=O)c1ccc(Cn2cnc3c(cnn3-c3ccc(Cl)cc3)c2=O)o1	46*	2	-1	-11	-7	-5	7	-8
O=C(NCc1ccc2c(c1)OCO2)C1CCC(CNS(=O)(=O)c2ccc(Cl)cc2)CC1 (centres undefined)	30*	-4	0	6	-2	-6	63*	8
O=c1c2ccccc2nnn1CSc1nnc(Nc2ccccc2)s1	36*	13	-7	5	5	-10	13	16
CC1(C)CC(=O)C2=C(C1)OC1=C(C(=O)CC(C)(C)C1)C2c1ccc(O)c([N+](=O)[O-])c1	5	-11	-5	6	-5	-7	.	.
Cc1cc(/C=C2\SC(=S)N(C)C2=O)c(C)n1-c1ccccc1O	35*	.	-6	-13	16	.	43*	-5
Cc1cc(C(=O)Nc2ccncc2)ccc1[N+](=O)[O-]	-5	-1	-15	4	-4	-1	.	.
O=C(NCCCN1CCCCC1)C1CCC(CNS(=O)(=O)c2cccc3nsnc23)CC1 (centres undefined)	10	-3	-9	-4	-6	5	.	.
O=C(COc1ccccc1)N=C1SC2CS(=O)(=O)CC2N1Cc1ccccc1 (centres undefined)	+	8	-1	-1	-15	1	-4	-2
O=C(Nc1cccc(-c2nnc(-c3ccccc3)o2)c1)C1CCCCC1	75*	1	6	1	11	-1	107*	-5

Compound activity (PubChem BioAssay)
